Bioassay records (PubChem)
NF-kB expr up: raises NF-kB expression in human neuronal cells; AID 1239; NF-kB reporter expression; hits give high values; 190,000 compounds, 1.6% hits; fold change at 12.5 µM; in the data active = fold change above about 3.3
STAT1 blocker: reduces IFN-gamma driven STAT1 reporter signal. 200,000 compounds, 0.35% hits. NIH 3T3 STAT1-luciferase reporter, luminescence. inhibition, % at 5.5 µM. AID 920;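 active = inhibition above a set limit, the mean inhibition across all tested compounds plus 3 SD, cut at about 34% in these data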;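 also: 0% = IFN-gamma with DMSO and 100% = IFN-gamma with 300 µM nifuroxazide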
STAT3 inh-1: inhibitors of IL-6 induced STAT3 signaling; inhibition, % at 5.5 µM; 190,000 compounds, 0.89% hits; U3A cells, IL-6 STAT3-luciferase reporter, luminescence; host cell line lacks STAT1;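 active = inhibition above the mean inhibition across all screened compounds plus 3 SD, cut at about 44% in these data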;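 also: 0% = DMSO only wells and 100% = 100 µM nifuroxazide control wells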
APP 5'UTR act: activates APP 5'UTR luciferase reporter; SH-SY5Y APP 5'UTR luciferase reporter, luminescence; zero percent = DMSO vehicle wells; activation, % at 2 µM; 190,000 compounds, 1% hits; AID 1276;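 active = activation above a set limit, based on mean plus 3 SD of controls, cut at about 140% in these data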
STAT3 act: increases IL-6 driven STAT3 reporter signal. AID 871. 190,000 compounds, 0.91% hits. U3A cells, IL-6 STAT3-luciferase reporter, luminescence; 100% = signal with IL-6 EC80 alone. activation (% of control), % at 5.6 µM;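 active = activation above the screen-wide mean of compound activation plus 3 SD, cut at about 130% in these data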;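 also: 0% = background luminescence of wells with medium and substrate only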
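system = STAT3-luciferase reporter U3A cells | reagent = IL-6 stimulus at 33 ng/mL final | timing = 1 h compound pre-exposure, 6 h IL-6 stimulation, 37 °C | measured by = luminescence | evaluation = % activation versus median of IL-6-stimulated wells | control set = IL-6-only wells as 100% reference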
STAT1 activator: activators of IFN-gamma induced STAT1 signaling. 200,000 compounds, 2.6% hits. activation (% of control), % at 5.5 µM. NIH 3T3 STAT1-luciferase reporter, luminescence; 100% = IFN-gamma alone, no compound. AID 932;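 active = activation above the screen-wide mean activation plus 3 SD, cut at about 130% in these data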;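 also: raw ratio to IFN-gamma control signal so 100% means no change and 0% no light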
STAT3 inh-2: STAT3 inhibition, confirmation assay; 1,200 compounds, 45% hits; U3A cells, IL-6 STAT3 luciferase reporter, luminescence; cell line lacks STAT1; shares compounds with STAT3 inh-1; inhibition, % at 5.7 µM;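 active = inhibition above the hit cutoff computed for the primary STAT3 screen, cut at about 44% in these data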;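 also: 0% = IL-6 plus DMSO and 100% = IL-6 plus nifuroxazide control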
NFkB inh 2: counter-screen for STAT3 inhibitors: NF-kappaB inhibition; inhibition, % at 5.7 µM; shares compounds with STAT3 inh-1; 1,200 compounds, 36% hits; HEK293T NF-kB luciferase reporter, TNF-alpha induced;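 active = inhibition above the mean of solvent-only control wells plus 3 SD, cutoff set per campaign, cut at about 13% in these data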;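 also: 0% = TNF-alpha with DMSO and 100% = TNF-alpha with MG high control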
STAT1 inh STAT3c: counter-screen for STAT3 inhibitors: STAT1 inhibition. shares compounds with STAT3 inh-1. NIH 3T3 STAT1-luciferase reporter, IFN-gamma induced, luminescence. inhibition, % at 5.7 µM. AID 1317. 1,200 compounds, 27% hits;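 active = inhibition above the mean plus 3 SD of solvent-only control wells, limit set per screening run, cut at about 16% in these data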;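 also: 0% = DMSO with IFN-gamma and 100% = nifuroxazide control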
Numbers without * were called inactive; nt = not tested or not shown. Rows were chosen to be rich in hits. Some 5.1% of all compounds tested hit in one or more screens of this group.

SMILES	NF-kB expr up	STAT1 blocker	STAT3 inh-1	APP 5'UTR act	STAT3 act	STAT1 activator	STAT3 inh-2	NFkB inh 2	STAT1 inh STAT3c
Cc1cc(NS(=O)(=O)c2ccc(Nc3nc(-c4sc(C)nc4C)cs3)cc2)no1	1	-1	-2	9	101	101	nt	nt	nt
CSc1ccc(CN2CCN(C(=O)c3ccc([N+](=O)[O-])cc3)CC2)cc1	nt	3	55*	11	56	98	59*	13	-3
O=C(Nc1nc(-c2ccc(Cl)s2)cs1)c1ccncc1	1.1	2	66*	-9	49	99	56*	12	10
c1ccc(-c2c3ccccc3nc3[nH]c4ccccc4c23)cc1	0.94	5	-7	1	103	95	nt	nt	nt
CCOc1ccc(/C=N/NC(=O)c2[nH]ncc2Br)c(O)c1	4.4*	-19	48*	24	61	116	18	-15	-77
Cc1cc(C(=O)Cn2cc(C(F)(F)F)ccc2=O)c(C)n1-c1ccccc1	1.2	-2	7	4	93	102	nt	nt	nt
COc1ccc(N(C(=O)CCl)C(C(=O)NCCc2ccccc2)c2cccs2)cc1 (stereo not drawn)	0.09	24	62*	-16	47	78	92*	-2	21*
O=C(/C=C/Nc1ccc([N+](=O)[O-])cc1)c1ccc(Br)cc1	1.5	-7	11	37	93	106	nt	nt	nt
Cc1ccc(C(=O)/C=C/Nc2ccc3c(c2)OCO3)cc1	6*	-28	56*	95	54	132*	2	-27	-142
Cc1cc(C(=O)CSc2nnc(N)s2)c(C)n1Cc1cccs1	2.7	-12	51*	136*	57	111	36	8	-46
CC(C)Cc1cc(C(=O)Nc2cccnc2)no1	2	-17	10	17	98	116	nt	nt	nt
O=C(COc1ccc(OCc2ccccc2)cc1)NN=C1CCCC1	1	-12	-6	12	106	111	nt	nt	nt
O=S(=O)(c1ccccc1)N1CCC(O)(CSc2ccc(Cl)cc2)CC1	0.89	11	76*	-2	40	90	47*	17*	4
O=S(=O)(Nc1ccccc1N1CCCCC1)c1ccc(Cl)s1	0.91	2	3	-12	100	98	nt	nt	nt
COC(=O)c1cc(-c2ccc(OC)cc2)n[nH]1	1.1	-17	3	40	97	116	nt	nt	nt
Cc1ccc2nc(-c3ccc(SCC(=O)Nc4nnc(C)s4)nc3)[nH]c2c1	2.3	-26	-2	93	100	124	nt	nt	nt
CNS(=O)(=O)c1cccc(C(=O)OCC(=O)Nc2ccc(-c3nc4ccc(C)cc4s3)cc2)c1	1	28	68*	167*	46	73	32	-13	-79
Cc1ccc(OCC(=O)N2CCCc3ccccc32)cc1	1.3	-10	9	30	95	109	nt	nt	nt
CCCNC(=O)c1cccc(COCC(F)(F)F)c1	1.4	2	11	-13	94	98	nt	nt	nt
CCOC(=O)c1c(N)sc(C(=O)Nc2ccc3c(c2)OCO3)c1C	5.5*	24	85*	117	31	76	31	17*	-62
S=c1[nH]nc(COc2ccccc2)n1Cc1ccccc1	0.9	1	4	12	99	99	nt	nt	nt
Cc1ccc(CNC(=O)c2cc3c(C)nc4ccccc4c3o2)cc1	0.42	23	54*	-7	59	79	43	9	24*
O=C(NCCC(c1ccccc1)c1ccco1)c1cccs1 (stereo not drawn)	1.9	-24	-3	11	110	123	nt	nt	nt
O=C1C(C=Nc2ccc(F)cc2)=C(O)c2ccccc21	7.1*	-51	51*	148*	59	149*	-31	-57	-213
Cc1cc(C(=O)CSc2nnc(-c3cccs3)o2)c(C)n1-c1ccccc1	0.48	24	47*	-2	64	78	19	17*	-18
SMILES	NF-kB expr up	STAT1 blocker	STAT3 inh-1	APP 5'UTR act	STAT3 act	STAT1 activator	STAT3 inh-2	NFkB inh 2	STAT1 inh STAT3c
CC(C)c1ccc(NC(=O)C2CCCCC2C(=O)O)cc1 (stereo not drawn)	1.4	2	50*	-17	62	99	14	2	1
c1ccc2c(-c3nnc(SCc4cn5ccccc5n4)o3)c[nH]c2c1	1.4	2	12	53	91	98	nt	nt	nt
COc1cc(-c2nc(-c3ccccn3)no2)cc(OC)c1OC	1.7	-18	11	119	96	116	nt	nt	nt
Cc1cccc(NC(=O)c2c(C)nn(-c3ccccc3)c2Cl)c1	1.9	-20	6	40	98	116	nt	nt	nt
Cc1ccccc1Nc1nc(N)c2ccccc2n1	8.9*	-8	61*	144*	52	108	18	-27	-70
CC(C)Oc1ccc(C(=O)NC2=NCCS2)cc1	8.3*	4	62*	154*	51	94	30	-21	-79
Cc1ccc2nc(-c3cccc(N)c3)[nH]c2c1	4.8*	7	66*	98	47	93	27	-10	-90
Cc1cc(NC(=O)Cn2ccc([N+](=O)[O-])n2)no1	1.3	-2	12	11	97	102	nt	nt	nt
CCOc1ccc2nc(-c3ccccc3)[nH]c2c1	5.4*	-43	50*	142*	59	139*	22	-17	-110
O=C(O)C1=C[C@@H](C2CCCCC2)C[C@@H](OCc2ccc(CO)cc2)O1	1.6	-1	nt	2	nt	102	nt	nt	nt
CC(=O)Nc1cccc(NC(=O)C2CCCN2C(=O)Nc2ccc(C)cc2)c1 (stereo not drawn)	0.96	-4	4	-11	100	107	nt	nt	nt
Cc1ccc(S(=O)(=O)N/N=C(\c2ccccc2)c2cccnc2)cc1	1.1	6	18	7	93	93	nt	nt	nt
Cc1ccc(OCC(=O)c2cc(C)n(-c3ccccc3)c2C)c([N+](=O)[O-])n1	0.97	27	61*	-29	50	75	45*	15*	3
O=C(N/N=C/c1ccc2ncccc2c1)c1ccco1	1.1	28	67*	116	47	72	32	8	-42
CNC(=O)c1ccc(Nc2nnc(-c3ccc(C)c(S(=O)(=O)NCC4CCCO4)c3)c3ccccc23)cc1 (stereo not drawn)	0.88	12	-8	11	102	89	nt	nt	nt
O=C(c1ccc(CNS(=O)(=O)c2ccccc2)cc1)N1CCN(Cc2ccccc2)CC1	0.88	3	44*	14	66	97	28	6	-16
CCOc1ccc(S(=O)(=O)N(C)c2ccc(OCC(=O)Nc3nccs3)cc2)cc1	1.1	3	-3	10	103	96	nt	nt	nt
COc1ccc(C(=O)OCCNC(=O)c2c(Cl)nc3ccccn23)cc1	0.81	8	7	17	99	92	nt	nt	nt
